Drawing on ChEMBL document CHEMBL1142461, “In vitro biological evaluation of novel 7-O-dialkylaminoalkyl cytotoxic pectolinarigenin derivatives against a panel of human cancer cell lines” (Bioorg Med Chem Lett, 2008), this text covers IC50 and logP for 8 compounds.

Series [1] is described as follows: Antiproliferative activity against human 142BR cells after 48 hrs by sulforhodamine B assay. Format: functional, cell-based. In short, it runs like this:
(§1)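 Cells grown in RPMI 1640 (ACHN, C32, COR-L23) or DMEM (142BR, A375, A549, Caco-2, Huh-7D12), seeded and allowed to attach for 24 h. Then exposed 48 h to six serial dilutions (DMSO ≤0.5% final, matched in solvent controls), in six replicates. Fixed with ice-cold 40% TCA for 1 h at 4 °C and SRB-stained, read at 564 nm. Survival taken as % of untreated control; IC50 from dose–response curve; mean ± SD.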

Series [2] in a line: Antiproliferative activity against human Huh-7D12 cells after 48 hrs by sulforhodamine B assay. The series is classed as functional, cell-based. As to conditions: Huh-7D12, 48 h. The essentials:
as §1
For orientation: The SRB assay estimates cell density from bound dye.

For series [3], the system named is Caco-2. Briefly: Antiproliferative activity against human Caco-2 cells after 48 hrs by sulforhodamine B assay. As to conditions: Caco-2, 48 h. The series is classed as functional, cell-based. In short, it runs like this: as §1
Series [4] concerns COR-L23. Briefly: Antiproliferative activity against human COR-L23 cells after 48 hrs by sulforhodamine B assay. The series is classed as functional, cell-based. As to conditions: COR-L23, 48 h. The essentials:
as §1

Series [5] concerns ACHN. Briefly: Antiproliferative activity against human ACHN cells after 48 hrs by sulforhodamine B assay. Format: functional, cell-based. The essentials:
as §1

Series [6] relates to C32. Briefly: Antiproliferative activity against human C32 cells after 48 hrs by sulforhodamine B assay. Format: functional, cell-based. As to conditions: C32, 48 h. The essentials: as §1
Series [7] deals with A549. Briefly: Antiproliferative activity against human A549 cells after 48 hrs by sulforhodamine B assay. The series is classed as functional, cell-based. As to conditions: A549, 48 h. The essentials: as §1
Series [8] deals with A-375. Briefly: Antiproliferative activity against human A375 cells after 48 hrs by sulforhodamine B assay. The series is classed as functional, cell-based. As to conditions: A-375, 48 h. The essentials:
as §1

Series [9] can be described thus: Partition coefficient, log P of the compound. The series is classed as physicochemical. As to conditions: octanol/water.

On to `COc1ccc(-c2cc(=O)c3c(O)c(OC)c(OCCCN(C)C)cc3o2)cc1`, for which the half-inhibitory concentration (IC50) in [1] is greater than 100 µM; in [2] it was greater than 100 µM; in series [3] it was greater than 100 µM; in series [4], 7.2 µM; in series [5], 10.8 µM; in series [6], 8.9 µM. The half-maximal inhibitory concentration (IC50) came to 7.4 µM in [7] and 7.7 µM in series [8]. Moreover, the lipophilicity (logP) in [9] is 2.4.

Turning to `COc1ccc(-c2cc(=O)c3c(O)c(OC)c(OCCN(C)C)cc3o2)cc1`, the 50% inhibitory concentration (IC50) in series [1] is greater than 100 µM; in series [2], greater than 100 µM; in [3] it was greater than 100 µM; in series [4], 9.2 µM; in series [5], 10.5 µM; in series [6], greater than 100 µM. Further, the results for the half-maximal inhibitory concentration (IC50) in [7] and in series [8] were 13.2 µM and greater than 100 µM, respectively. Besides, the logP in [9] was 2.3.

For `COc1ccc(-c2cc(=O)c3c(O)c(OC)c(OCCN4CCCC4)cc3o2)cc1`, the IC50 in series [1] was greater than 100 µM; in series [2] it was greater than 100 µM; in series [3] it was greater than 100 µM; in series [4], greater than 100 µM; in [5] it was 12.7 µM; in series [6], 54.7 µM. The IC50 in [7] is greater than 100 µM; in series [8] it was 38.6 µM. The compound also had a log partition coefficient (logP) in [9] of 2.6.

`COc1ccc(-c2cc(=O)c3c(O)c(OC)c(OCCN4CCCCC4)cc3o2)cc1`: the IC50 in [1] was greater than 100 µM; in series [2], greater than 100 µM; in series [3] it was 78.6 µM; in series [4], 34.1 µM; in [5], 92.6 µM; in series [6], 63.6 µM. Also, the 50% inhibitory concentration (IC50) in series [7] is 44.9 µM; in series [8], 52.3 µM. In series [9], this compound had a lipophilicity (logP) of 3.

On to `COc1ccc(-c2cc(=O)c3c(O)c(OC)c(OCCN4CCOCC4)cc3o2)cc1`, for which the half-maximal inhibitory concentration (IC50) in [1] is greater than 100 µM; in series [2], greater than 100 µM; in series [3], greater than 100 µM; in series [4], 39.5 µM; in series [5], 55.7 µM; in series [6], 47.6 µM. For the same compound, the half-inhibitory concentration (IC50) worked out at 85.1 µM in series [7] and 58.8 µM in [8]. The compound further registered a logP in [9] of 1.9.

As to `CCN(CC)CCOc1cc2oc(-c3ccc(OC)cc3)cc(=O)c2c(O)c1OC`, the IC50 in series [1] is greater than 100 µM; in series [2] it was greater than 100 µM; in series [3] it was greater than 100 µM; in [4] it was 41.9 µM; in series [5] it was 54.1 µM; in series [6] it was greater than 100 µM. Moreover, the IC50 is 59.9 µM in [7] and greater than 100 µM in [8]. The logP in [9] was 3.

Take `COc1ccc(-c2cc(=O)c3c(O)c(OC)c(O)cc3o2)cc1` [PECTOLINARIGENIN]: the IC50 is greater than 100 µM in series [1]; greater than 100 µM in series [2]; 5.3 µM in series [3]; 4.1 µM in [4]; 15.2 µM in [5]; 7 µM in series [6]. Moreover, the IC50 in series [7] amounted to 5.6 µM; in [8] it was 8.2 µM. The logP in series [9] came out at 2.

Turning to `COc1ccc(-c2cc(=O)c3c(O)c(OC)c(O[C@@H]4O[C@H](CO[C@@H]5O[C@@H](C)[C@H](O)[C@@H](O)[C@H]5O)[C@@H](O)[C@H](O)[C@H]4O)cc3o2)cc1` [PECTOLINARIN], the IC50 in series [1] is greater than 100 µM; in series [2] it was 50.8 µM; in series [3], 6.2 µM; in series [4], 5 µM; in [5] it was 17.2 µM; in [6], 7.2 µM. The figures for the half-maximal inhibitory concentration (IC50) in series [7] and in [8] were 38.8 µM and 32.9 µM, respectively. This compound showed a log partition coefficient (logP) in [9] of -0.7.

Usually IC50 stands for the concentration at which inhibition is half-maximal. Lower therefore signals greater potency. As usually defined, the logP is the decadic logarithm of the partition coefficient of the neutral form, usually between octanol and water. Low readings indicate lower lipophilicity, high ones higher lipophilicity.
